These results are taken from paper PMC6122986 (The Journal of Cell Biology, 2018).

Experiment [1] addresses FITC-labeled NOD "PT" motif-1 peptide (Drosophila melanogaster). The experiment in a line: MST.
The subject of experiment [2] is MTs in Drosophila S2 cells. Description: MT association / localization in Drosophila S2 cells by live cell imaging. It counts as cell-based. The note with it: fixation with paraformaldehyde and permeabilization with detergent. An outline of the steps:
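Drosophila S2 cells were grown in Schneider's medium with 10% heat-inactivated FBS at 25°C. Lines stably expressing C-terminally mCherry-tagged NOD truncations from a copper-inducible pMT vector were selected with blasticidin and/or hygromycin. Expression was induced with 500 µM or 25 µM CuSO4 for 16–18 h. Cells were imaged live on concanavalin A-coated glass and MT association scored as weak or strong. Retention was also checked after paraformaldehyde fixation and detergent permeabilization.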

The test system of experiment [3] is MTs in Drosophila S2 cells. The experiment in a line: Plus end-directed motility on MTs in cells. The format is cell-based. The conditions noted are these: TIRF microscopy, interphase S2 cells. An outline of the steps: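 Live TIRF imaged mCherry-tagged constructs on cortical MTs of interphase S2 cells. Cells were plated on concanavalin A-coated glass after 16–18 h CuSO4 induction at 500 µM (high) or 25 µM (low). Frames were taken every 1 s (single colour) or 2 s (dual colour, with GFP-α-tubulin). Velocities came from manually tracking motile puncta, with kymographs for direction.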

B1: Drosophila GST-EB1 (natural protein)
chain: MAVNVYSTNVTSENLSRHDMLAWVNDCLQSQFSKIEELCTGAAYCQFMDMLFPNSVPVKRVKFRTNLEHEYIQNFKILQAGFKKMSVDKIIPIDKLVKGRFQDNFEFLQWFKKFFDANYDGRDYDASAVREGAPMGFGSGAVKSLPGTAASGVSSSYRRGPSATTRPAMTSAVKPISKVLPRTNNAAPASRINACANSTGTVKKNDVSNSVNNQQIEEMSNQVMDMRINLEGLEKERDFYFSKLRDIEILCQEADDAEAHPIIQKILDILYATEDGFAPPDDAPPEDEEY
Usually Kd stands for a measure of binding affinity in units of concentration. Molecule B1 showed a Kd in experiment [1] of 725 nM. This lies in the sub-micromolar range.

B2: NOD485: NOD truncation (1–485) that encompasses the motor domain and the noncanonical neck extension region (protein, UniProt P18105 1-485, looked up, fragment)
chain: MEGAKLSAVRIAVREAPYRQFLGRREPSVVQFPPWSDGKSLIVDQNEFHFDHAFPATISQDEMYQALILPLVDKLLEGFQCTALAYGQTGTGKSYSMGMTPPGEILPEHLGILPRALGDIFERVTARQENNKDAIQVYASFIEIYNEKPFDLLGSTPHMPMVAARCQRCTCLPLHSQADLHHILELGTRNRRVRPTNMNSNSSRSHAIVTIHVKSKTHHSRMNIVDLAGSEGVRRTGHEGVARQEGVNINLGLLSINKVVMSMAAGHTVIPYRDSVLTTVLQASLTAQSYLTFLACISPHQCDLSETLSTLRFGTSAKKLRLNPMQVARQKQSLAARTTHVFRQALCTSTAIKSNAANHNSIVVPKSKYSTTKPLSAVLHRTRSELGMTPKAKKRARELLELEETTLELSSIHIQDSSLSLLGFHSDSDKDRHLMPPPTGQEPRQASSQNSTLMGIVEETEPKESSKVQQSMVAPTVPTTVRCQL
Regarding B2, the “MT localization upon fixation (in words)” value in experiment [2] is “significantly reduced upon fixation”. Moreover, the “motility on MTs in cells (in words)” value in experiment [3] is given as “motility was not obvious”.
